Test results from ChEMBL document CHEMBL5625188, “Exploring diverse reactive warheads for the design of SARS-CoV-2 main protease inhibitors” (Eur J Med Chem, 2023).

Columns and labels:
[1] = Cytotoxicity against African green monkey Vero cells incubated for 5 days by neutral red uptake assay; type: toxicity, cell-based; settings: chlorocebus sabaeus, time 5 day; for CC50 at 120 h: Vero cells; for CC50: vero, 120 h
In short: (§1)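 Vero E6 cells were kept in DMEM with 5% heat-inactivated FBS at 37 °C, 5% CO2, and seeded at 80,000 cells/mL. Neutral red uptake used 40 μg/mL dye for 2–4 h, read at 540 nm. CC50 came from a variable-slope dose-response fit.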

[2] = system: SARS-CoV-2; assay: Antiviral activity against SARS CoV-2 USA-WA1/2020 clinical isolate infected in human Calu-3 cells assessed as reduction in viral infection incubated for 48 hrs by imaging analysis; type: functional, organism-based; settings: Severe acute respiratory syndrome coronavirus 2, USA-WA1/2020, Calu-3, 48 h
[3] = Cytotoxicity against human Calu-3 cells infected with SARS CoV-2 USA-WA1/2020 clinical isolate assessed as reduction in cell viability incubated for 48 hrs by imaging analysis; type: toxicity, cell-based
[4] = molecular target: T1, Replicase polyprotein 1ab (Severe acute respiratory syndrome coronavirus 2, UniProt P0DTD1); assay: Inhibition of MPro of SARS CoV-2 BetaCoV/Wuhan/WIV04/2019 preincubated for 30 mins followed by substrate addition measured for 1 hr by FRET assay
[5] = Cytotoxicity against African green monkey Vero cells; type: toxicity, cell-based; settings: chlorocebus sabaeus; in short: as §1
[6] = molecular target: T1, Replicase polyprotein 1ab; assay: Inhibition of SARS-CoV-2 MPro
In short: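 FRET substrate was added to 10 μM final. Fluorescence (ex 360, em 460 nm) was followed 1 h at 30 °C. Initial velocities came from linear regression of the first 15 min, giving % inhibition and IC50.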

[7] = molecular target: T1, Replicase polyprotein 1ab; assay: Inhibition of MPro of SARS CoV-2 BetaCoV/Wuhan/WIV04/2019 incubated for 2 hrs in presence of substrate by FRET assay

SMILES	IC50 [4]	also measured
CCC(CC)COC(=O)[C@H](C)N[P@](=O)(OC[C@H]1O[C@@](C#N)(c2ccc3c(N)ncnn23)[C@H](O)[C@@H]1O)Oc1ccccc1 [REMDESIVIR]		CC50 at 120 h [1]: > 10 µM; EC50 [2]: 0.17 µM; CC50 at 48 h [3]: > 10 µM
C[C@H](NC(=O)C(c1cccnc1)N(C(=O)/C=C/Br)c1ccc(-c2ccccc2)cc1)c1ccccc1 (stereo partly drawn)	> 20 µM	
CO/C=C/C(=O)N(c1ccc(-c2ccccc2)cc1)C(C(=O)N[C@@H](C)c1ccccc1)c1cccnc1 (stereo partly drawn)	> 20 µM	
C[C@H](NC(=O)C(c1cccnc1)N(C(=O)/C=C/C(=O)O)c1ccc(-c2ccccc2)cc1)c1ccccc1 (stereo partly drawn)	12.4 µM	CC50 at 120 h [1]: > 250 µM
CCC(=O)C(=O)N(c1ccc(-c2ccccc2)cc1)C(C(=O)N[C@@H](C)c1ccccc1)c1cccnc1 (stereo partly drawn)	3.81 µM	
CC#CC(=O)N(c1ccc(-c2ccccc2)cc1)C(C(=O)N[C@@H](C)c1ccccc1)c1cccnc1 (stereo partly drawn)		CC50 at 120 h [1]: 18 µM
C[C@H](NC(=O)C(c1cccnc1)N(C(=O)C(F)(F)S(=O)(=O)F)c1ccc(-c2ccccc2)cc1)c1ccccc1 (stereo partly drawn)	> 20 µM	
C[C@H](NC(=O)C(c1cccnc1)N(C(=O)C1=CC(=O)CC1)c1ccc(-c2ccccc2)cc1)c1ccccc1 (stereo partly drawn)	> 20 µM	
C=C(Cl)C(=O)N(c1ccc(-c2ccccc2)cc1)C(C(=O)N[C@@H](C)c1ccccc1)c1cccnc1 (stereo partly drawn)		CC50 [5]: < 10 µM
C[C@H](NC(=O)C(c1cccnc1)N(C(=O)/C=C/Cl)c1ccc(-c2ccccc2)cc1)c1ccccc1 (stereo partly drawn)	> 20 µM	
C[C@H](NC(=O)[C@H](c1cccnc1)N(C(=O)C#CCCl)c1ccc(-c2ccccc2)cc1)c1ccccc1		CC50 [1]: 2.2 µM
C[C@H](NC(=O)C(c1cccnc1)N(C(=O)C1=CCCCC1)c1ccc(-c2ccccc2)cc1)c1ccccc1 (stereo partly drawn)	> 20 µM	
C=CS(=O)(=O)N(c1ccc(-c2ccccc2)cc1)[C@H](C(=O)N[C@@H](C)c1ccccc1)c1cccnc1	6.49 µM	
C[C@H](NC(=O)[C@@H](c1cccnc1)N(C(=O)C#CCCl)c1ccc(-c2ccccc2)cc1)c1ccccc1		CC50 [1]: 2 µM
C#CC(=O)N(c1ccc(-c2ccccc2)cc1)[C@H](C(=O)N[C@@H](C)c1ccccc1)c1cccnc1		CC50 at 120 h [1]: 2.8 µM
C[C@H](NC(=O)C(c1cccnc1)N(C(=O)C(=O)N1CCN(C)CC1)c1ccc(-c2ccccc2)cc1)c1ccccc1 (stereo partly drawn)	> 20 µM	
C/C=C(\C)C(=O)N(c1ccc(-c2ccccc2)cc1)C(C(=O)N[C@@H](C)c1ccccc1)c1cccnc1 (stereo partly drawn)	> 20 µM	
C[C@H](NC(=O)C(c1cccnc1)N(C(=O)C1(C#N)CCOCC1)c1ccc(-c2ccccc2)cc1)c1ccccc1 (stereo partly drawn)	> 20 µM	
C=C(C(=O)N(c1ccc(-c2ccccc2)cc1)C(C(=O)N[C@@H](C)c1ccccc1)c1cccnc1)c1ccccc1 (stereo partly drawn)	> 20 µM	
C[C@H](NC(=O)C(c1cccnc1)N(C(=O)C1(C#N)CC1)c1ccc(-c2ccccc2)cc1)c1ccccc1 (stereo partly drawn)	> 20 µM	
C[C@H](NC(=O)C(c1cccnc1)N(C(=O)C#CC1CC1)c1ccc(-c2ccccc2)cc1)c1ccccc1 (stereo partly drawn)	0.85 µM	CC50 [1]: 102 µM
C#CCC(=O)N(c1ccc(-c2ccccc2)cc1)C(C(=O)N[C@@H](C)c1ccccc1)c1cccnc1 (stereo partly drawn)	4.63 µM	
C[C@H](NC(=O)C(c1cccnc1)N(C(=O)C#CC(C)(C)F)c1ccc(-c2ccccc2)cc1)c1ccccc1 (stereo partly drawn)	> 20 µM	
CC(C)=CC(=O)N(c1ccc(-c2ccccc2)cc1)C(C(=O)N[C@@H](C)c1ccccc1)c1cccnc1 (stereo partly drawn)	> 20 µM	

SMILES	IC50 [4]	also measured
C=CS(=O)(=O)N(c1ccc(-c2ccccc2)cc1)[C@@H](C(=O)N[C@@H](C)c1ccccc1)c1cccnc1	0.31 µM	CC50 [1]: 18.4 µM
CC(C)/C=C(\C#N)C(=O)N(c1ccc(-c2ccccc2)cc1)C(C(=O)N[C@@H](C)c1ccccc1)c1cccnc1 (stereo partly drawn)	> 20 µM	
CC(C)C#CC(=O)N(c1ccc(-c2ccccc2)cc1)C(C(=O)N[C@@H](C)c1ccccc1)c1cccnc1 (stereo partly drawn)	4.19 µM	
C[C@H](NC(=O)C(c1cccnc1)N(C(=O)C1(C#N)CCN(C(=O)OC(C)(C)C)CC1)c1ccc(-c2ccccc2)cc1)c1ccccc1 (stereo partly drawn)	> 20 µM	
C[C@H](NC(=O)C(c1cccnc1)N(C(=O)/C=C\I)c1ccc(-c2ccccc2)cc1)c1ccccc1 (stereo partly drawn)	> 20 µM	
C#CC(=O)N(c1ccc(-c2ccccc2)cc1)[C@@H](C(=O)N[C@@H](C)c1ccccc1)c1cccnc1		CC50 at 120 h [1]: 2.06 µM
C=C(Br)C(=O)N(c1ccc(-c2ccccc2)cc1)C(C(=O)N[C@@H](C)c1ccccc1)c1cccnc1 (stereo partly drawn)	4.26 µM	CC50 at 120 h [1]: < 3.9 µM
C#CCN(c1ccc(-c2ccccc2)cc1)C(C(=O)N[C@@H](C)c1ccccc1)c1cccnc1 (stereo partly drawn)	> 20 µM	
C[C@H](NC(=O)C(c1cccnc1)N(C(=O)/C=C/c1ccco1)c1ccc(-c2ccccc2)cc1)c1ccccc1 (stereo partly drawn)	15.4 µM	
COC(=O)/C=C/C(=O)N(c1ccc(-c2ccccc2)cc1)C(C(=O)N[C@@H](C)c1ccccc1)c1cccnc1 (stereo partly drawn)	3.97 µM	CC50 at 120 h [1]: 8.9 µM
C[C@H](NC(=O)[C@H](c1cccnc1)N(C(=O)C#CCC#N)c1ccc(-c2ccccc2)cc1)c1ccccc1	> 20 µM	
C#CCCC(=O)N(c1ccc(-c2ccccc2)cc1)C(C(=O)N[C@@H](C)c1ccccc1)c1cccnc1 (stereo partly drawn)	> 20 µM	
C=CC(=O)N(c1ccc(-c2ccccc2)cc1)C(C(=O)N[C@@H](C)c1ccccc1)c1cccnc1 (stereo partly drawn)		IC50 [6]: > 20 µM
C[C@H](NC(=O)C(c1cccnc1)N(C(=O)C(C#N)=C1CCCCC1)c1ccc(-c2ccccc2)cc1)c1ccccc1 (stereo partly drawn)	> 20 µM	
CC(=O)/C=C/C(=O)N(c1ccc(-c2ccccc2)cc1)C(C(=O)N[C@@H](C)c1ccccc1)c1cccnc1 (stereo partly drawn)	17 µM	
C=C(C)C(=O)N(c1ccc(-c2ccccc2)cc1)C(C(=O)N[C@@H](C)c1ccccc1)c1cccnc1 (stereo partly drawn)	> 20 µM	
C[C@H](NC(=O)C(c1cccnc1)N(C(=O)C#CC(C)(C)O)c1ccc(-c2ccccc2)cc1)c1ccccc1 (stereo partly drawn)	1.28 µM	CC50 at 120 h [1]: 19.1 µM
C=C(F)C(=O)N(c1ccc(-c2ccccc2)cc1)C(C(=O)N[C@@H](C)c1ccccc1)c1cccnc1 (stereo partly drawn)	> 20 µM	
C=C(C(=O)N(c1ccc(-c2ccccc2)cc1)C(C(=O)N[C@@H](C)c1ccccc1)c1cccnc1)C(F)(F)F (stereo partly drawn)	4.36 µM	CC50 at 120 h [1]: < 3.9 µM
C[C@H](NC(=O)C(c1cccnc1)N(C(=O)/C(C#N)=C/C1CC1)c1ccc(-c2ccccc2)cc1)c1ccccc1 (stereo partly drawn)	> 20 µM	
C=C(NC(C)=O)C(=O)N(c1ccc(-c2ccccc2)cc1)C(C(=O)N[C@@H](C)c1ccccc1)c1cccnc1 (stereo partly drawn)	> 20 µM	
COc1ccc(/C=C(\C#N)C(=O)N(c2ccc(-c3ccccc3)cc2)[C@@H](C(=O)N[C@@H](C)c2ccccc2)c2cccnc2)cc1		CC50 [1]: > 100 µM; CC50 at 48 h [3]: > 100 µM
C[C@H](NC(=O)[C@@H](c1cccnc1)N(C(=O)C#CCC#N)c1ccc(-c2ccccc2)cc1)c1ccccc1	0.5 µM	CC50 at 120 h [1]: > 100 µM; Ki [7]: 0.345 µM; EC50 [2]: 2.92 µM; CC50 at 48 h [3]: > 100 µM
CCC#CC(=O)N(c1ccc(-c2ccccc2)cc1)C(C(=O)N[C@@H](C)c1ccccc1)c1cccnc1 (stereo partly drawn)	1.65 µM	CC50 at 120 h [1]: 38.6 µM
